# ChEMBL document CHEMBL4689842, “EUbOPEN Chemogenomics Library wave 1” (2021)
# Assays:
# Fibroblast = assay: Incucyte cell viability with human fibroblast; assay type: toxicity, cell-based; conditions: 10 µM, compound concentration 10 uM; note: filed as whole numbers so only -1 and 0 and 1 occur
# HEK-293T = assay: Multiplex assay against HEK293T; assay type: toxicity, cell-based; conditions: human;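 for Population Tubulin-Different-Phenotype (%): share of the cells with healthy nuclei that show this phenotype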
# Method in brief: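 Values for tubulin, mitochondrial-mass and membrane-permeability phenotypes are per cents of cells with healthy nuclei. These cells were identified by CellPathfinder machine-learning gating of live cells that had been stained at seeding with Hoechst33342, BioTracker Green Microtubule Cytoskeleton Dye, MitoTracker Red and Annexin V Alexa Fluor 680 and imaged on a CQ1 microscope at 37°C and 5% CO2 after compound addition. The gating first set Hoechst high-intensity objects apart from normal cells, then split normal cells into healthy, pyknosed or fragmented nuclei, and pyknosed cells into mitotic or apoptotic.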
# [1] = 12 h, 1 µM, compound concentration 1 uM, replicate 1
# [2] = 12 h, 1 µM, compound concentration 1 uM, replicate 2
# [3] = 12 h, 10 µM, compound concentration 10 uM, replicate 1
# [4] = 12 h, 10 µM, compound concentration 10 uM, replicate 2
# [5] = 24 h, 1 µM, compound concentration 1 uM, replicate 1
# [6] = 24 h, 1 µM, compound concentration 1 uM, replicate 2
# [7] = 24 h, 10 µM, compound concentration 10 uM, replicate 1
# [8] = 24 h, 10 µM, compound concentration 10 uM, replicate 2
# [9] = 48 h, 1 µM, compound concentration 1 uM, replicate 1
# [10] = 48 h, 1 µM, compound concentration 1 uM, replicate 2
# [11] = 48 h, 10 µM, compound concentration 10 uM, replicate 1
# [12] = 48 h, 10 µM, compound concentration 10 uM, replicate 2
smiles,measurement,setting,value
Cc1ccc(S(=O)(=O)NC2c3ccccc3Oc3ccccc32)cc1,Growth Rate,"Fibroblast; 0 h, replicate number 1, timepoint 0 hours",0
same,Growth Rate,"Fibroblast; 24 h, replicate number 1, timepoint 24 hours",1
same,Population Apoptotic (%),HEK-293T; [1],46%
same,Population Fragmented Nuclei (%),HEK-293T; [1],11%
same,Population Healthy Nuclei (%),HEK-293T; [1],44%
same,Population Hoechst High Intensity Objects (%),HEK-293T; [1],11%
same,Population Membrane Permeable-Phenotype (%),HEK-293T; [1],2%
same,Population Mitochondria Different-Phenotype (%),HEK-293T; [1],64%
same,Population Mitotic Cells (%),HEK-293T; [1],53%
same,Population Normal (%),HEK-293T; [1],88%
same,Population Pyknosed Nuclei (%),HEK-293T; [1],44%
same,Population Tubulin-Different-Phenotype (%),HEK-293T; [1],27%
same,Total Cell Count,HEK-293T; [1],362
same,Population Apoptotic (%),HEK-293T; [2],21%
same,Population Fragmented Nuclei (%),HEK-293T; [2],5%
same,Population Healthy Nuclei (%),HEK-293T; [2],49%
same,Population Hoechst High Intensity Objects (%),HEK-293T; [2],2%
same,Population Membrane Permeable-Phenotype (%),HEK-293T; [2],17%
same,Population Mitochondria Different-Phenotype (%),HEK-293T; [2],9%
same,Population Mitotic Cells (%),HEK-293T; [2],78%
same,Population Normal (%),HEK-293T; [2],97%
same,Population Pyknosed Nuclei (%),HEK-293T; [2],45%
same,Population Tubulin-Different-Phenotype (%),HEK-293T; [2],22%
same,Total Cell Count,HEK-293T; [2],179
same,Population Apoptotic (%),HEK-293T; [3],59%
same,Population Fragmented Nuclei (%),HEK-293T; [3],32%
same,Population Healthy Nuclei (%),HEK-293T; [3],37%
same,Population Hoechst High Intensity Objects (%),HEK-293T; [3],11%
same,Population Membrane Permeable-Phenotype (%),HEK-293T; [3],3%
same,Population Mitochondria Different-Phenotype (%),HEK-293T; [3],86%
same,Population Mitotic Cells (%),HEK-293T; [3],40%
same,Population Normal (%),HEK-293T; [3],88%
same,Population Pyknosed Nuclei (%),HEK-293T; [3],30%
same,Population Tubulin-Different-Phenotype (%),HEK-293T; [3],74%
same,Total Cell Count,HEK-293T; [3],398
same,Population Apoptotic (%),HEK-293T; [4],16%
same,Population Fragmented Nuclei (%),HEK-293T; [4],33%
same,Population Healthy Nuclei (%),HEK-293T; [4],34%
same,Population Hoechst High Intensity Objects (%),HEK-293T; [4],5%
same,Population Membrane Permeable-Phenotype (%),HEK-293T; [4],12%
same,Population Mitochondria Different-Phenotype (%),HEK-293T; [4],33%
same,Population Mitotic Cells (%),HEK-293T; [4],83%
same,Population Normal (%),HEK-293T; [4],94%
same,Population Pyknosed Nuclei (%),HEK-293T; [4],31%
same,Population Tubulin-Different-Phenotype (%),HEK-293T; [4],49%
same,Total Cell Count,HEK-293T; [4],307
same,Population Apoptotic (%),HEK-293T; [5],41%
same,Population Fragmented Nuclei (%),HEK-293T; [5],10%
same,Population Healthy Nuclei (%),HEK-293T; [5],47%
same,Population Hoechst High Intensity Objects (%),HEK-293T; [5],13%
same,Population Membrane Permeable-Phenotype (%),HEK-293T; [5],4%
same,Population Mitochondria Different-Phenotype (%),HEK-293T; [5],55%
same,Population Mitotic Cells (%),HEK-293T; [5],58%
same,Population Normal (%),HEK-293T; [5],86%
same,Population Pyknosed Nuclei (%),HEK-293T; [5],41%
same,Population Tubulin-Different-Phenotype (%),HEK-293T; [5],41%
same,Total Cell Count,HEK-293T; [5],392
same,Population Apoptotic (%),HEK-293T; [6],22%
same,Population Fragmented Nuclei (%),HEK-293T; [6],8%
same,Population Healthy Nuclei (%),HEK-293T; [6],55%
same,Population Hoechst High Intensity Objects (%),HEK-293T; [6],1%
same,Population Membrane Permeable-Phenotype (%),HEK-293T; [6],23%
same,Population Mitochondria Different-Phenotype (%),HEK-293T; [6],12%
same,Population Mitotic Cells (%),HEK-293T; [6],77%
same,Population Normal (%),HEK-293T; [6],98%
same,Population Pyknosed Nuclei (%),HEK-293T; [6],36%
same,Population Tubulin-Different-Phenotype (%),HEK-293T; [6],29%
same,Total Cell Count,HEK-293T; [6],239
same,Population Apoptotic (%),HEK-293T; [7],55%
same,Population Fragmented Nuclei (%),HEK-293T; [7],13%
same,Population Healthy Nuclei (%),HEK-293T; [7],55%
same,Population Hoechst High Intensity Objects (%),HEK-293T; [7],10%
same,Population Membrane Permeable-Phenotype (%),HEK-293T; [7],7%
same,Population Mitochondria Different-Phenotype (%),HEK-293T; [7],68%
same,Population Mitotic Cells (%),HEK-293T; [7],45%
same,Population Normal (%),HEK-293T; [7],89%
same,Population Pyknosed Nuclei (%),HEK-293T; [7],30%
same,Population Tubulin-Different-Phenotype (%),HEK-293T; [7],55%
same,Total Cell Count,HEK-293T; [7],362
same,Population Apoptotic (%),HEK-293T; [8],17%
same,Population Fragmented Nuclei (%),HEK-293T; [8],11%
same,Population Healthy Nuclei (%),HEK-293T; [8],52%
same,Population Hoechst High Intensity Objects (%),HEK-293T; [8],3%
same,Population Membrane Permeable-Phenotype (%),HEK-293T; [8],9%
same,Population Mitochondria Different-Phenotype (%),HEK-293T; [8],31%
same,Population Mitotic Cells (%),HEK-293T; [8],82%
same,Population Normal (%),HEK-293T; [8],96%
same,Population Pyknosed Nuclei (%),HEK-293T; [8],36%
same,Population Tubulin-Different-Phenotype (%),HEK-293T; [8],47%
same,Total Cell Count,HEK-293T; [8],283
same,Population Apoptotic (%),HEK-293T; [9],34%
same,Population Fragmented Nuclei (%),HEK-293T; [9],18%
same,Population Healthy Nuclei (%),HEK-293T; [9],46%
same,Population Hoechst High Intensity Objects (%),HEK-293T; [9],12%
same,Population Membrane Permeable-Phenotype (%),HEK-293T; [9],2%
same,Population Mitochondria Different-Phenotype (%),HEK-293T; [9],26%
same,Population Mitotic Cells (%),HEK-293T; [9],65%
same,Population Normal (%),HEK-293T; [9],87%
same,Population Pyknosed Nuclei (%),HEK-293T; [9],35%
same,Population Tubulin-Different-Phenotype (%),HEK-293T; [9],28%
same,Total Cell Count,HEK-293T; [9],465
same,Population Apoptotic (%),HEK-293T; [10],13%
same,Population Fragmented Nuclei (%),HEK-293T; [10],8%
same,Population Healthy Nuclei (%),HEK-293T; [10],78%
same,Population Hoechst High Intensity Objects (%),HEK-293T; [10],3%
same,Population Membrane Permeable-Phenotype (%),HEK-293T; [10],11%
same,Population Mitochondria Different-Phenotype (%),HEK-293T; [10],3%
same,Population Mitotic Cells (%),HEK-293T; [10],86%
same,Population Normal (%),HEK-293T; [10],96%
same,Population Pyknosed Nuclei (%),HEK-293T; [10],12%
same,Total Cell Count,HEK-293T; [10],466
same,Population Apoptotic (%),HEK-293T; [11],36%
same,Population Fragmented Nuclei (%),HEK-293T; [11],13%
same,Population Healthy Nuclei (%),HEK-293T; [11],66%
same,Population Hoechst High Intensity Objects (%),HEK-293T; [11],8%
same,Population Membrane Permeable-Phenotype (%),HEK-293T; [11],2%
same,Population Mitochondria Different-Phenotype (%),HEK-293T; [11],27%
same,Population Mitotic Cells (%),HEK-293T; [11],63%
same,Population Normal (%),HEK-293T; [11],91%
same,Population Pyknosed Nuclei (%),HEK-293T; [11],20%
same,Population Tubulin-Different-Phenotype (%),HEK-293T; [11],38%
same,Total Cell Count,HEK-293T; [11],453
same,Population Apoptotic (%),HEK-293T; [12],12%
same,Population Fragmented Nuclei (%),HEK-293T; [12],4%
same,Population Healthy Nuclei (%),HEK-293T; [12],73%
same,Population Hoechst High Intensity Objects (%),HEK-293T; [12],2%
same,Population Membrane Permeable-Phenotype (%),HEK-293T; [12],6%
same,Population Mitochondria Different-Phenotype (%),HEK-293T; [12],20%
same,Population Mitotic Cells (%),HEK-293T; [12],87%
same,Population Normal (%),HEK-293T; [12],97%
same,Population Pyknosed Nuclei (%),HEK-293T; [12],22%
same,Population Tubulin-Different-Phenotype (%),HEK-293T; [12],45%
same,Total Cell Count,HEK-293T; [12],374
